Reference: ChEMBL document CHEMBL1914448, “Proteolytically stable cancer targeting peptides with high affinity for breast cancer cells” (J Med Chem, 2011)
Calls of active or inactive are those of the source. Peptide text beside a SMILES is read from it.

How the values were obtained:
[1] = tested on: Liver; assay: Proteolytic stability in CD1 mouse liver homogenate after 15 mins by RP-HPLC analysis; format: ADME, tissue-based; settings: tissue homogenate, 0.25 h
Summary of the method: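 Liver homogenate from male CD-1 mice, made in ice-cold HEPES pH 7.4 and centrifuged; supernatant adjusted to 14.7 mg/mL protein. Peptide added from a 1 mM stock in 5% ACN/water (100 μL) to 200 μL homogenate plus 700 μL RPMI, pH 7.4 (2.94 mg protein). Incubated at 37 °C with shaking, sampled at intervals, and analysed by RP-HPLC.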

[2] = tested on: MCF7; assay: Drug uptake in human MCF7 cells assessed as increase in fluorescently labeled cells at 10 '-5 mol/L after 30 mins by FACS analysis relative to untreated control; format: ADME, cell-based; settings: mcf7, 0.5 h, 10 µM
Summary of the method: (§1)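 Cells grown to 80% confluence, trypsinized, seeded at 10^6 per well and cultured 24 h. They were then exposed to FITC-peptide at 10−5 mol/L in serum-free medium for 30 min at 37 °C, washed, and trypsinized to strip surface-bound peptide. Read by flow cytometry as percent cells above the autofluorescence cutoff of untreated cells. Repeated 2−3 times.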

[3] = tested on: MDA-MB-231; assay: Drug uptake in human MDA-MB-231 cells assessed as increase in fluorescently labeled cells at 10 '-5 mol/L after 30 mins by FACS analysis relative to untreated control; format: ADME, cell-based; settings: mda-mb-231, 0.5 h, 10 µM; summary of the method: as §1
[4] = tested on: MDA-MB-435; assay: Binding affinity to human MDA-MB-435 cells by CyQuant GR fluorescent dye-based assay; format: functional, cell-based
[5] = tested on: Serum; assay: Proteolytic stability in human serum assessed as compound degradation after 30 mins by RP-HPLC analysis; format: ADME, cell-free; settings: 0.5 h
Summary of the method: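 Final mix of 25% human serum in RPMI, equilibrated at 37 °C for 15 min. Peptide added from a 1 mM water stock (100 μL into 1 mL total). Aliquots taken at 0, 0.5, 1, 5 and 24 h and quenched in methanol; serum proteins pelleted. Supernatant analysed by RP-HPLC (12–100% IPA/water, 214 nm); peaks integrated, with fragments identified by MALDI-TOF.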

[6] = tested on: MDA-MB-435; assay: Drug uptake in human MDA-MB-435 cells assessed as increase in fluorescently labeled cells at 10 '-5 mol/L after 30 mins by FACS analysis relative to untreated control; format: ADME, cell-based; settings: mda-mb-435, 0.5 h, 10 µM; summary of the method: as §1
[7] = tested on: MDA-MB-435; assay: Drug uptake in human MDA-MB-435 cells assessed as internalization at 10 '-5 mol/L after 30 mins by fluorescence microscopy; format: ADME, cell-based; settings: mda-mb-435, 0.5 h, 10 µM
Summary of the method: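 MDA-MB-435 cells (50 000) grown on coverslips for 24 h at 37 °C, then given FITC-labeled peptide at 10−5 mol/L in serum-free medium for 30 min at 37 °C. Washed, fixed on ice with 2% formaldehyde for 20 min, nuclei stained with DAPI. Imaged by fluorescence microscopy at 20×; internalization confirmed by confocal optical sectioning, 40× oil lens, 1.64 μm steps.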

[8] = tested on: MCF7; assay: Drug uptake in human MCF7 cells assessed as increase in fluorescently labeled cells at 10 '-5 mol/L after 30 mins by FACS analysis relative to WNleEAAYQRFL peptide; format: ADME, cell-based; settings: mcf7, 0.5 h, 10 µM
Summary of the method: (§2)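 Cells grown to 80% confluence, trypsinized, seeded at 10^6 per well for 24 h at 37 °C, then exposed to FITC-labeled peptides at 10−5 mol/L in serum-free medium for 30 min at 37 °C. Washed three times with PBS, trypsinized to strip surface-bound peptide, analyzed by flow cytometry. Untreated-cell autofluorescence set the cutoff for labeled cells. Repeated 2−3 times.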

[9] = tested on: MDA-MB-231; assay: Drug uptake in human MDA-MB-231 cells assessed as increase in fluorescently labeled cells at 10 '-5 mol/L after 30 mins by FACS analysis relative to WNleEAAYQRFL peptide; format: ADME, cell-based; settings: mda-mb-231, 0.5 h, 10 µM; summary of the method: as §2
[10] = tested on: MDA-MB-435; assay: Drug uptake in human MDA-MB-435 cells assessed as increase in fluorescently labeled cells at 10 '-5 mol/L after 30 mins by FACS analysis relative to WNleEAAYQRFL peptide; format: ADME, cell-based; settings: mda-mb-435, 0.5 h, 10 µM; summary of the method: as §2
[11] = tested on: HUVEC; assay: Drug uptake in human HUVEC cells at 10 '-5 mol/L after 30 mins by confocal microscopy; format: ADME, cell-based; settings: 0.5 h, 10 µM
Summary of the method: (§3)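 MDA-MB-435 or HUVEC cells (50,000) grown on coverslips for 24 h at 37 °C, then exposed to FITC-labelled peptide at 10−5 mol/L in serum-free medium for 30 min at 37 °C. Cells washed, fixed on ice in 2% formaldehyde for 20 min, nuclei stained with DAPI. Imaged by fluorescence microscopy (20×); the same samples were taken to confocal optical sectioning (40× oil) to confirm internalization.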

[12] = tested on: MDA-MB-435; assay: Drug uptake in human MDA-MB-435 cells at 10 '-5 mol/L after 30 mins by confocal microscopy; format: ADME, cell-based; settings: mda-mb-435, 0.5 h, 10 µM; summary of the method: as §3
[13] = organism: Homo sapiens; assay: Binding affinity to human MDA-MB-435 cell membrane at 10 '-5 mol/L after 30 mins by fluorescence microscopy; summary of the method: as §3
[14] = Cytotoxicity against human MDA-MB-435 cells assessed as cell viability up to 100 uM by MTT assay; format: cell-based; settings: read-out: Activity
Summary of the method: (§4)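 MDA-MB-435 cells seeded at 1 × 10^4 cells/well in serum-free RPMI with antibiotics, 37 °C, 5% CO2; after 24 h, peptides (1−100 μM, made up in sterile water) added for 48 h; doxorubicin positive control, untreated negative control. MTT (5 mg/mL medium) 3.5 h, formazan dissolved in DMSO, A570 with 650 nm reference. Viability = absorbance treated/untreated; triplicate, mean.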

[15] = tested on: Liver; assay: Proteolytic stability in CD1 mouse liver homogenate up to 48 hrs by RP-HPLC analysis; format: ADME, tissue-based; settings: tissue homogenate
Summary of the method: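 Homogenate prepared from male CD-1 mouse liver in ice-cold HEPES pH 7.4, centrifuged, and its protein set by BCA. Peptide stock (1 mM in 5% ACN/water) diluted into homogenate plus RPMI pH 7.4 (2.94 mg protein total), shaken at 37 °C up to 48 h. Timed aliquots analyzed by RP-HPLC.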

[16] = tested on: MCF-10A; assay: Drug uptake by human MCF10A cells assessed as increase in fluorescently labeled cells after 30 mins by FACS analysis relative to untreated control; format: ADME, cell-based; settings: 0.5 h; summary of the method: as §2
[17] = tested on: HUVEC; assay: Drug uptake in human HUVEC cells assessed as increase in fluorescently labeled cells after 30 mins by FACS analysis relative to untreated control; format: ADME, cell-based; settings: 0.5 h; summary of the method: as §2
[18] = tested on: Serum; assay: Proteolytic stability in human serum assessed as compound degradation from 0.5 to 24 hrs by RP-HPLC analysis; format: ADME, cell-free
Summary of the method: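 25% human serum in RPMI, equilibrated at 37 °C, with peptide added from a 1 mM aqueous stock. Aliquots taken at 0, 0.5, 1, 5 and 24 h, proteins precipitated with methanol at 4 °C and spun down. Supernatant run on C18 RP-HPLC with a 12−100% IPA/water gradient, detection at 214 nm. Peaks quantified by area; identity checked by MALDI-TOF.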

[19] = tested on: MDA-MB-435; assay: Binding affinity to human MDA-MB-435 cells assessed as decrease in fluorescence after 30 mins by FACS analysis in the presence of unlabelled compound; format: functional, cell-based
Summary of the method: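 Competition assay by flow cytometry in MDA-MB-435 cells. FITC-labelled peptide at 10−5 mol/L was co-incubated with a 50-fold excess of the same unlabelled peptide for 30 min at 37 °C. Cells washed with ice-cold PBS, then FACS as in the uptake assay. Repeated 2−3 times.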

[20] = tested on: MDA-MB-435; assay: Growth inhibition of human MDA-MB-435 cells at 15 uM by MTT assay; format: functional, cell-based; summary of the method: as §4

Row | Drug uptake [7] | fold change (FC) [8] | fold change (FC) [9] | fold change (FC) [10] | Stability [15] | Drug uptake [16] | Drug uptake [17] | Stability [18] | Compound | Stability [1] | Drug uptake [2] | Drug uptake [3] | Kd [4] | Stability [5] | Drug uptake [6] | Drug uptake [11] | Drug uptake [12] | Activity [13] | viability [14] | Activity [19] | growth inhibition (GI) [20]
1 | – | – | – | – | – | – | – | – | CCCC[C@H](NC(=O)[C@@H](N)Cc1c[nH]c2ccccc12)C(=O)N[C@@H](CCC(=O)O)C(=O)N[C@@H](C)C(=O)N[C@@H](C)C(=O)N[C@@H](Cc1ccc(O)cc1)C(=O)N[C@@H](CCC(N)=O)C(=O)N[C@@H](CCCNC(=N)N)C(=O)N[C@@H](Cc1ccccc1)C(=O)N[C@@H](CC(C)C)C(=O)O (HELM PEPTIDE1{W.[Nle].E.A.A.Y.Q.R.F.L}$$$$V2.0) | Unstable | 22% | 16% | 42 µM | Unstable | 10% | – | – | – | – | – | –
2 | Active | 3 | 3 | 3 | Stable | 50% | 30% | Stable | CCCC[C@H](NC(=O)C[C@H](N)C(=O)NCc1cccc2ccccc12)C(=O)N[C@@H](CCC(=O)O)C(=O)N[C@@H](CC(=O)N[C@@H](C)C(=O)N[C@@H](Cc1ccc(O)cc1)C(=O)N[C@@H](CCC(N)=O)C(=O)N[C@@H](CC(=O)N[C@@H](Cc1ccccc1)C(=O)N[C@@H](CC(C)C)C(=O)O)C(=O)NCCCCN)C(=O)NC | – | – | – | – | – | – | Not Active | Active | Active | > 98% | – | –
3 | – | – | – | – | – | – | – | – | COc1cccc2c1C(=O)c1c(O)c3c(c(O)c1C2=O)C[C@@](O)(C(=O)CO)C[C@@H]3O[C@H]1C[C@H](N)[C@H](O)[C@H](C)O1 | – | – | – | – | – | – | – | – | – | – | – | Active
4 | – | 3 | 3 | 3 | Stable | 55% | 35% | Stable | CCCC[C@H](NC(=O)C[C@H](N)C(=O)NCc1cccc2ccccc12)C(=O)N[C@@H](CCC(=O)O)C(=O)N[C@@H](C)C(=O)N[C@@H](CC(=O)N[C@@H](Cc1ccc(O)cc1)C(=O)N[C@@H](CCC(N)=O)C(=O)N[C@@H](CC(=O)N[C@@H](Cc1ccccc1)C(=O)N[C@@H](CC(C)C)C(=O)O)C(=O)NCCCCN)C(=O)NC | – | – | – | – | – | – | – | – | – | > 98% | – | –
5 | – | – | – | – | – | – | – | – | H-WEEAAYQRFL-OH | – | 60% | 33% | – | – | 14% | – | – | – | – | – | –

Row | Compound | Drug uptake [7] | fold change (FC) [8] | fold change (FC) [9] | fold change (FC) [10] | Stability [15] | Drug uptake [16] | Drug uptake [17] | Stability [18] | Stability [1] | Drug uptake [2] | Drug uptake [3] | Kd [4] | Stability [5] | Drug uptake [6] | Drug uptake [11] | Drug uptake [12] | Activity [13] | viability [14] | Activity [19] | growth inhibition (GI) [20]
6 | CCCC[C@@H](NC(=O)[C@@H](N)Cc1c[nH]c2ccccc12)C(=O)N[C@@H](CCC(=O)O)C(=O)N[C@@H](C)C(=O)N[C@@H](C)C(=O)N[C@@H](Cc1ccc(O)cc1)C(=O)N[C@@H](CCC(N)=O)C(=O)N[C@H](CCCNC(=N)N)C(=O)N[C@@H](Cc1ccccc1)C(=O)N[C@@H](CC(C)C)C(=O)O (HELM PEPTIDE1{W.[CCCC[C@@H](N[*:1])C(=O)[*:2]].E.A.A.Y.Q.[dR].F.L}$$$$V2.0) | – | 3.5 | 3.5 | 3.5 | Stable | 36% | 12% | Stable | – | 68% | 45% | – | – | 35% | Not Active | Active | Active | > 98% | inactive | –
